Laboratory results: ChEMBL document CHEMBL4680124, “2-Styryl-4-aminoquinazoline derivatives as potent DNA-cleavage, p53-activation and in vivo effective anticancer agents” (Eur J Med Chem, 2020)
The source made the active and inactive calls. The calls are words filed in the database; no cut-off is given here.

Tests used:
MGC-803 [1] = test: Induction of apoptosis in human MGC-803 cells assessed as decrease in Bcl-2 expression at 5 uM measured after 24 hrs by Western blot analysis; assay type: functional, cell-based
Method in brief: (§1)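 MGC-803 cells (2×10^6) plated overnight, then treated for 24 h at 0.5, 1.0 or 2.5 µM (test agent) or 5.0 µM (comparator). Whole-cell lysates separated by SDS-PAGE, transferred to PVDF and probed with primary antibodies. AP-linked anti-rabbit IgG, ECL detection, β-actin loading control. Representative of three experiments.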

MGC-803 [2] = test: Induction of apoptosis in human MGC-803 cells assessed as increase in Bim expression at 5 uM measured after 24 hrs by Western blot analysis; assay type: functional, cell-based
Method in brief: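 MGC-803 cells (2×10^6) cultured overnight, then exposed 24 h to 0.5, 1.0 or 2.5 μM, or 5.0 μM for the reference agent. Lysates were resolved by SDS-PAGE, transferred to PVDF and probed with primary antibodies. Detection used AP-linked anti-rabbit IgG and ECL. β-actin served as loading control.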

MGC-803 [3] = test: Cytotoxicity against human MGC-803 cells expressing mutant type p53 assessed as reduction in cell viability preincubated for 48 hrs and measured after 4 hrs by MTT assay; assay type: functional, cell-based
DU-145 = test: Cytotoxicity against human DU145 cells expressing mutant type p53 assessed as reduction in cell viability preincubated for 48 hrs and measured after 4 hrs by MTT assay; assay type: functional, cell-based
Method in brief: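 MTT assay. Cells grown in DMEM (T24, MGC-803, A549, HL-7702), RPMI-1640 (DU145) or DMEM-F12 (PC-3), each with 10% FBS. Exposed to 1.25–20 µM in medium with 1% DMSO for 48 h, then MTT for 4 h. Formazan dissolved in DMSO and read at 570 nm. Five wells per concentration; means ± SD of independent repeats.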

L02 = test: Cytotoxicity against human HL-7702 cells expressing wild type p53 assessed as reduction in cell viability preincubated for 48 hrs and measured after 4 hrs by MTT assay; assay type: functional, cell-based
T-24 = test: Cytotoxicity against human T-24 cells […] assessed as reduction in cell viability preincubated for 48 hrs and measured after 4 hrs by MTT assay; assay type: functional, cell-based
MGC-803 [4] = test: Induction of apoptosis in human MGC-803 cells assessed as decrease in Bak expression at 5 uM measured after 24 hrs by Western blot analysis; assay type: functional, cell-based; method in brief: as §1
MGC-803 [5] = test: Induction of apoptosis in human MGC-803 cells assessed as increase in Bax expression at 5 uM measured after 24 hrs by Western blot analysis; assay type: functional, cell-based; method in brief: as §1
MGC-803 [6] = test: Induction of apoptosis in human MGC-803 cells assessed as decrease in Bcl-xL expression at 5 uM measured after 24 hrs by Western blot analysis; assay type: functional, cell-based; method in brief: as §1
PC-3 = test: Cytotoxicity against human PC-3 cells assessed as reduction in cell viability preincubated for 48 hrs and measured after 4 hrs by MTT assay; assay type: functional, cell-based
PLC-PRF-5 = test: Antitumor activity against human PLC/PRF/5 cells xenografted in mouse assessed as tumor growth inhibition at 30 mg/kg; assay type: functional; conditions: read-out: TGI
A549 = test: Cytotoxicity against human A549 cells expressing wild type p53 assessed as reduction in cell viability preincubated for 48 hrs and measured after 4 hrs by MTT assay; assay type: functional, cell-based
MGC-803 [7] = test: Antitumor activity against human MGC-803 cells xenografted in BALB/C nude mouse assessed as tumor growth inhibition at 10 mg/kg, ip administered every 2 days and measured 3 times per week; assay type: functional, organism-based; conditions: time 2.0 day
Method in brief: (§2)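 Male BALB/c nude mice, 6 weeks old, given 5×10^6 MGC-803 cells s.c. in the flank. When tumors reached about 80 mm3, mice were randomized (n = 6/group) and dosed i.p. every 2 days. Vehicle was 5% DMSO in saline. Drug solutions were 1.0 or 2.0 mg/mL (DMSO/saline). Tumor length and width plus body weight were measured three times weekly; volume = lw²/2. Mean ± SD.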

Mus musculus = test: Toxicity against BALB/c nude mouse xenografted with human MGC-803 cells assessed as body weight at 10 mg/kg, ip administered every 2 days and measured 3 times per week for 16 days; assay type: organism-based; conditions: in vivo, 384 h, time 16 day
Method in brief: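 Male BALB/c nude mice, 6 weeks old, received 5×10^6 MGC-803 cells subcutaneously in the flank. At about 80 mm3, mice were randomized (n = 6/group). They were dosed i.p. every 2 days with vehicle (5% DMSO in saline, v/v) or drug in DMSO/saline at 1.0 or 2.0 mg/mL. Body weight was recorded three times weekly; mean ± SD.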

MGC-803 [8] = test: Antitumor activity against human MGC-803 cells xenografted in BALB/C nude mouse assessed as tumor growth inhibition at 10 mg/kg, ip administered every 2 days and measured 3 times per week for 16 days; assay type: functional; design: scale not given: the % may be the effect or the level left; conditions: time 16 day; method in brief: as §2

| SMILES | Activity (MGC-803 [1]) | Activity (MGC-803 [2]) | IC50 (MGC-803 [3]) [µM] | IC50 (DU-145) [µM] | IC50 (L02) [µM] | IC50 (T-24) [µM] | Activity (MGC-803 [4]) | Activity (MGC-803 [5]) | Activity (MGC-803 [6]) | IC50 (PC-3) [µM] | inhibition in vivo at 30 mg/kg (PLC-PRF-5) [%] | IC50 (A549) [µM] | Activity (MGC-803 [7]) | Activity (Mus musculus) | Activity (MGC-803 [8]) [%] |
| --- | --- | --- | --- | --- | --- | --- | --- | --- | --- | --- | --- | --- | --- | --- | --- |
| COc1ccc(/C=C/c2nc(NCCCN(C)C)c3ccccc3n2)cc1 | inactive | inactive | 18.3 | 15.3 | 25.3 | 20.3 | inactive | inactive | inactive | 16.3 | 60 | 24.8 |  |  |  |
| COc1ccc(/C=C/c2nc(NCCN(C(C)C)C(C)C)c3cc(Cl)ccc3n2)cc1OC |  |  | 15.6 | > 100 | > 100 | 14.8 |  |  |  | > 100 |  | > 100 |  |  |  |
| COc1ccc(/C=C/c2nc(NCCCN(C)C)c3ccccc3n2)cc1OC |  |  | > 100 | > 100 | > 100 | 88.4 |  |  |  | > 100 |  | > 100 |  |  |  |
| O=[N+]([O-])c1ccc(/C=C/c2nc(NCCN3CCOCC3)c3cc(Cl)ccc3n2)cc1 |  |  | > 100 | > 100 | > 100 | > 100 |  |  |  | > 100 |  | > 100 |  |  |  |
| COc1cccc2c1C(=O)c1c(O)c3c(c(O)c1C2=O)C[C@@](O)(C(=O)CO)C[C@@H]3O[C@H]1C[C@H](N)[C@@H](O)[C@H](C)O1 [EPIRUBICIN] |  |  | 1.2 | 2.01 | 2.1 | 1.12 |  |  |  | 2.31 |  | 0.82 | Active | Non-Toxic | 67.2 |
| C(=C\c1nc(NCCN2CCCCC2)c2ccccc2n1)/c1ccc2c(c1)OCO2 |  |  | 10.7 | 8.53 | 9.91 | 6.38 |  |  |  | 12.2 |  | 39.6 |  |  |  |
| COc1ccc(/C=C/c2nc(NCCN(C)C)c3cc(Cl)ccc3n2)cc1OC |  |  | 11.8 | 17.9 | 80.5 | 12.1 |  |  |  | 23.6 |  | 21.3 |  |  |  |
